NPY Y1 blocker: NPY-Y1 receptor antagonists, primary screen, cell-based. HEK293-CNG Y1 cells, membrane potential fluorescence; NPY at EC95, then isoproterenol. AID 1040, 2008. Neuropeptide Y receptor type 1 (Homo sapiens), P25929. 1% of 200,000 active. inhibition, % at 3.6 µM;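 active means inhibition above the campaign mean inhibition of all tested compounds plus 3 SD, cut at about 20% in these data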
Target sequence (P25929 whole entry, looked up): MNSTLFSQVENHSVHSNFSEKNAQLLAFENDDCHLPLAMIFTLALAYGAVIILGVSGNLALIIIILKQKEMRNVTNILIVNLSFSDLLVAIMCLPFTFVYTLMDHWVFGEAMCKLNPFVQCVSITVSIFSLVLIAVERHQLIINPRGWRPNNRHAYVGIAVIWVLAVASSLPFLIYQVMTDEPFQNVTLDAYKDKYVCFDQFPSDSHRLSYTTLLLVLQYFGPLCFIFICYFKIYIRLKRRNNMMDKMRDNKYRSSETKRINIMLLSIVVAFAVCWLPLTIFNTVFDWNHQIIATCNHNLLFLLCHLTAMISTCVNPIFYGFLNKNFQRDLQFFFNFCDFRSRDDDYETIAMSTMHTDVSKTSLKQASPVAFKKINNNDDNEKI
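Material: HEK293 Y1/CNG channel cell line | Also added: NPY (25 nM), isoproterenol (1 µM), Ro 20-1724 (25 µM) | Compound: One concentration, 3.6 µM, in 0.4% DMSO | Schedule: 3 h dye uptake, 1 h room-temperature compound, 45 min post-isoproterenol | Signal: Membrane-potential fluorescent dye readout | Read-out: % inhibition of NPY effect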
PGE2 EP2 inh: human EP2 receptor antagonists, primary screen, TR-FRET cAMP, C6 glioma cells. Prostaglandin E2 receptor EP2 subtype (Homo sapiens), P43116. C6 glioma cells expressing human EP2; cells stimulated with saturating PGE2. inhibition, % at 25 µM. 0.52% of 260,000 active. AID 1422, 2008;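 active means percent inhibition above 40 after rounding to a whole number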;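 further: rat C6 glioma host cells with rolipram phosphodiesterase inhibitor present; the protocol text gives 20 µM as final concentration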
NPY-Y2 antag: NPY-Y2 receptor antagonists, primary screen, cell-based; 0.99% of 140,000 active; NPY-Y2 expressing cells, antagonist mode; inhibition, % at 2.7 µM; Neuropeptide Y receptor type 2 (Homo sapiens), P49146; in the data active means inhibition above about 17%
Target sequence (P49146 whole entry, looked up): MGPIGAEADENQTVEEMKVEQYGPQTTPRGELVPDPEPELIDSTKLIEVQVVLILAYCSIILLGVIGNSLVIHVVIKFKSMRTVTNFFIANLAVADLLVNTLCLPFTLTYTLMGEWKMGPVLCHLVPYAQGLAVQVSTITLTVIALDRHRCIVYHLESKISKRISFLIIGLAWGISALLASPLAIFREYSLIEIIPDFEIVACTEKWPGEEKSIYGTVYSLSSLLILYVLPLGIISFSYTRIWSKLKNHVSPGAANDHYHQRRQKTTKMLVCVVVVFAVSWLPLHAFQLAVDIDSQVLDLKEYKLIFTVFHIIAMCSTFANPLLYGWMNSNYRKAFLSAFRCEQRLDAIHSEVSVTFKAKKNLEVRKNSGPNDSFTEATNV
NPY-Y2 PAM-ag: NPY-Y2 potentiators or agonists, primary screen, cell-based | Neuropeptide Y receptor type 2 (Homo sapiens), P49146 | cells expressing NPY-Y2, potentiator/agonist read-out | activation, % at 3.6 µM | 0.45% of 220,000 active; in the data active means activation above about 27%;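 further: cells stimulated with NPY near EC25 plus isoproterenol at EC100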
NPY-Y1 PAM-ag: NPY-Y1 receptor potentiators or agonists, primary screen, cell-based | NPY-Y1 expressing cells, potentiator/agonist activation | activation, % at 3.6 µM | 0.37% of 220,000 active | AID 1304, 2008; in the data active means activation above about 33%, passing the limit was not always enough;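 further: cells stimulated with NPY at EC10 then isoproterenol at EC100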
EP2 mod: EP2 receptor modulators, cAMP readout, primary screen, cell-based, HTRF cAMP, PGE2 stimulation; Prostaglandin E2 receptor EP2 subtype (Homo sapiens), P43116; EP2-expressing cells, cAMP HTRF FRET, PGE2 co-stimulation; induction, % at 25 µM; 0.83% of 260,000 active; AID 940, 2007;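 active means compounds whose cAMP rise, as percent of the full-agonist control response, exceeds 60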;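 further: rat C6 glioma line stably carrying human EP2 under a CMV promoter; the protocol text gives 20 µM as final concentration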
EP2 cAMP induct: cAMP induction in EP2, EP4, beta2-AR and parental cells, confirmation, counter-screen for EP2 modulator project, cell-based, five parallel assays, C6 glioma, HEK293; shares compounds with EP2 mod; cAMP HTRF induction; plus low (about EC15) PGE2 agonist; calls only at 20 µM (by protocol); 47% of 1,300 active;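 active means cAMP induction above 50% in the main assay while under 30% in all four parallel counter assays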;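 further: rat C6 glioma cells stably expressing human EP2 receptor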
Each line names hits and unclear results; the compound was inactive in the other large screens (follow-up assays come after a bar, where shown). Sampled rows, rich in hits. Any-hit rate of the full collection: about 2.8%.

S=c1[nH]cc(-c2ccccc2)n1-c1ccccc1	EP2 mod 75 | EP2 cAMP induct inactive
C#CCn1c(S(=O)(=O)Cc2ccc(F)cc2)nc(-c2ccccc2)c1-c1ccccc1	NPY Y1 blocker 21.2, EP2 mod 65.0 | EP2 cAMP induct active
CC1CCCCN1C(=O)c1cc2sccc2n1C (stereo not drawn)	none (no result: NPY Y1 blocker, NPY-Y2 antag, NPY-Y2 PAM-ag, NPY-Y1 PAM-ag)
Cn1c(=O)c2c(nc(SCC(=O)c3cccs3)n2Cc2ccc(F)cc2)n(C)c1=O	EP2 mod 75 | EP2 cAMP induct inactive
O=C1CCCc2ccccc2N1Cc1c(Cl)cccc1Cl	EP2 mod 72 | EP2 cAMP induct active
CC(CNC(=O)C(C)C)NC(=O)C(C)C (stereo not drawn)	none
CCN(CC)C(=O)c1sc2nc(N3CCOCC3)c3c(c2c1N)CCCC3	none
Cc1cc(=O)oc(C)c1C(=O)OC(C(=O)c1ccccc1)c1ccccc1 (stereo not drawn)	EP2 mod 67 | EP2 cAMP induct inactive
FC(F)(F)c1cccc(/C=N/NC(=S)NC2CCCCC2)c1	EP2 mod 80.0 (no result: NPY-Y2 antag) | EP2 cAMP induct active
Nc1c(C(=O)NCc2ccccc2)c2nc3ccccc3nc2n1CCCN1CCOCC1	EP2 mod 77.3 | EP2 cAMP induct inactive
COC(=O)c1sc2nc(N3CCCCC3)c3c(c2c1N)CCCC3	EP2 mod 74.4 | EP2 cAMP induct inactive
CCn1c2ccccc2c2cc(/C=N/n3c(C)nnc3C)ccc21	EP2 mod 94.3 | EP2 cAMP induct active
CCN(CC)c1ccc2cc(C(=O)Nc3cccc(OC)c3)c(=O)oc2c1	none (no result: NPY Y1 blocker, NPY-Y2 antag, NPY-Y2 PAM-ag, NPY-Y1 PAM-ag)
O=C(COc1ccccc1)Nc1ccccc1N1CCN(c2ccccc2)CC1	EP2 mod 73 | EP2 cAMP induct active
Fc1ccc(Oc2nc(-c3ccccn3)nc3ccccc23)cc1	none (no result: NPY Y1 blocker, NPY-Y2 antag)
Cc1no[n+]([O-])c1COc1ccccc1/C=N/n1nnnc1N	none
Nc1c(C(=O)NCc2ccco2)c2nc3ccccc3nc2n1CCc1ccccc1	EP2 mod 68.0 | EP2 cAMP induct inactive
Cc1ncc(-c2ccncc2)c(C2CCCN(C(=O)Cn3cnc4ccccc43)C2)n1 (stereo not drawn)	none (no result: NPY Y1 blocker, PGE2 EP2 inh, NPY-Y2 antag, NPY-Y2 PAM-ag, NPY-Y1 PAM-ag)
O=C(Nc1ccccc1Oc1ccccc1)c1ccccc1F	EP2 mod 68 | EP2 cAMP induct inactive
O=c1c2cn[nH]c2nc(SCc2cc(=O)n3cc(Br)ccc3n2)n1-c1ccc(Br)cc1	none (no result: NPY-Y2 antag)
CS(=O)(=O)N1CCc2cc(C(=O)Nc3cccc4ccccc34)ccc21	none (no result: NPY Y1 blocker, NPY-Y2 antag, NPY-Y2 PAM-ag, NPY-Y1 PAM-ag)
COc1ccc(CN(Cc2cccnc2)CC2CCCO2)c(OC)c1 (stereo not drawn)	none (no result: NPY Y1 blocker, NPY-Y2 antag, NPY-Y2 PAM-ag, NPY-Y1 PAM-ag)
C=CCn1c(Sc2ncc([N+](=O)[O-])s2)n[nH]c1=O	none (no result: NPY Y1 blocker, NPY-Y2 antag)
O=C(c1ccc(F)cc1F)N1CCC(n2nnc3ccccc3c2=O)CC1	none (no result: NPY Y1 blocker, NPY-Y2 antag, NPY-Y2 PAM-ag, NPY-Y1 PAM-ag)
CC(Cc1ccccc1)NC(=O)C1(c2ccccc2)CCOCC1 (stereo not drawn)	EP2 mod 69 | EP2 cAMP induct inactive
COC(=O)c1sc2nc(-c3ccccc3)c3c(c2c1N)CCCC3	EP2 mod 72.6 | EP2 cAMP induct inactive
CCOC(=O)c1sc2nccc(N(C)C)c2c1N=CNOCc1ccccc1	EP2 mod 74 | EP2 cAMP induct active
Cc1n[nH]c(C)c1SCC(=O)Nc1ccc(F)cc1	none
COc1cc(-c2nnc(-c3ccccc3)o2)cc(OC)c1OC	none
Cc1ccc(SCC(=O)O/N=C(\N)c2ccc([N+](=O)[O-])cc2)cc1	none
Cc1ccc2cc3c(N)c(C(=O)Nc4ccccc4F)sc3nc2c1	none (no result: NPY Y1 blocker, NPY-Y2 antag, NPY-Y2 PAM-ag, NPY-Y1 PAM-ag)
Cc1ccc(-c2csc(N(CC3CCCO3)C(=O)c3ccco3)n2)cc1 (stereo not drawn)	EP2 mod 72 | EP2 cAMP induct active
FC(F)(F)c1cc(NCC2CCCCC2)n2ncnc2n1	none (no result: NPY Y1 blocker, NPY-Y2 antag, NPY-Y2 PAM-ag, NPY-Y1 PAM-ag)
O=C(NCCC1=CCCCC1)c1cccc2c1C(=O)N(C1CCCCC1)C2	EP2 mod 84.7 (no result: NPY-Y2 antag) | EP2 cAMP induct active
COc1ccc(C(C(=O)NC2CCCC2)N(CCN(C)C)C(=O)c2snc(C(N)=O)c2N)cc1 (stereo not drawn)	none
COc1ccccc1NC(=O)CSc1nc2c(sc3ccccc32)c(=O)n1CCN(C)C	none (no result: NPY-Y2 antag)
CCCC1=C(C(=O)OCC)C(c2cccs2)C(C#N)=C(N)O1 (stereo not drawn)	EP2 mod 62.8 | EP2 cAMP induct inactive
CCc1ccc2[nH]c(=O)c(CN(CC3CCCO3)C(=O)Nc3ccc(OC)cc3)cc2c1 (stereo not drawn)	none (no result: NPY Y1 blocker, NPY-Y2 antag, NPY-Y2 PAM-ag, NPY-Y1 PAM-ag)
Cc1ccc(-c2cccc(C(=O)NCc3ccccc3)n2)c2ccccc12	EP2 mod 66 | EP2 cAMP induct active
Cc1cc(C)c(C#N)c(Oc2ccccc2Br)n1	EP2 mod 70.0 (no result: NPY-Y2 antag) | EP2 cAMP induct inactive
CCOC(=O)c1sc2nccc(N(C)C)c2c1N=CNOC	none
COC(=O)c1ccccc1NC(=O)C(C)Oc1ccccc1 (stereo not drawn)	none | EP2 cAMP induct inactive
CC(C)C1COC(c2cccn2Cc2ccccc2Cl)=N1 (stereo not drawn)	EP2 mod 68 (no result: NPY-Y2 antag) | EP2 cAMP induct inactive
COc1ccc2cc(CN(Cc3ccco3)C(c3nnnn3C3CCCCC3)C(C)C)c(=O)[nH]c2c1 (stereo not drawn)	EP2 mod 66 | EP2 cAMP induct active
O=C(CSc1nnc(COc2ccccc2)n1-c1ccccc1)c1ccccc1	none | EP2 cAMP induct inactive
O=C(CSc1nc2ccccc2c(=O)n1CCCN1CCOCC1)N1CCN(c2ccccc2)CC1	none (no result: NPY-Y2 antag)
O=C(CC1CCCC1)N1CCC(n2nnc3ccccc3c2=O)CC1	none (no result: NPY Y1 blocker, NPY-Y2 antag, NPY-Y2 PAM-ag, NPY-Y1 PAM-ag)
Cc1ncc(-c2ccncc2)c(C2CCN(C(=O)CCn3ncc4ccccc43)CC2)n1	none (no result: NPY Y1 blocker, PGE2 EP2 inh, NPY-Y2 antag, NPY-Y2 PAM-ag, NPY-Y1 PAM-ag)
COc1ccc(C)cc1NC(=O)C1CCN(c2nc(C)cc(C)n2)CC1	none (no result: NPY Y1 blocker, NPY-Y2 antag, NPY-Y2 PAM-ag, NPY-Y1 PAM-ag)
CCn1c(=NC(=O)c2ccc(S(=O)(=O)N(C)C)cc2)sc2cccc(OC)c21	EP2 mod 75.8 (no result: NPY-Y2 antag) | EP2 cAMP induct inactive
Cc1cccc2cc(C#N)c(SCC(=O)Nc3nnc(C(F)(F)F)s3)nc12	none (no result: NPY Y1 blocker, NPY-Y2 antag, NPY-Y2 PAM-ag, NPY-Y1 PAM-ag)
Cc1cc(C(=O)CSc2nc3ccccc3c(=O)n2C)c(C)n1Cc1ccc2c(c1)OCO2	EP2 mod 74 | EP2 cAMP induct inactive
COCCCN(C(=O)c1ccco1)c1nc(-c2cc(OC)ccc2OC)cs1	EP2 mod 74.9 | EP2 cAMP induct active
O=C(COc1ccccc1)Nc1ccccc1Oc1ccccc1	EP2 mod 72 | EP2 cAMP induct active

Source: PubChem (several laboratories)
